# Experimental data from ChEMBL document CHEMBL2311390, “Synthesis and preliminary evaluation of pharmacological properties of some piperazine derivatives of xanthone” (Bioorg Med Chem, 2013).
# Assays:
# [1] = test system: Rattus norvegicus; assay: Hypotensive activity in normotensive Wistar rat assessed as reduction of diastolic blood pressure at 0.31 mg/kg, iv after 5 mins; format: functional, Artery
# Procedure, shortened: (§1)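 Male normotensive Wistar rats were anaesthetised with thiopental 75 mg/kg ip. The right carotid artery was cannulated with heparinised saline for pressure recording. After 5 min of stabilisation, compound was injected into the tail vein at 1 mL/kg. Systolic and diastolic pressure were followed up to 60 min. Data are means ± SEM of 5–6 rats, analysed by one-way ANOVA.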
# [2] = test system: Rattus norvegicus; assay: Hypotensive activity in normotensive Wistar rat assessed as reduction of systolic blood pressure at 0.31 mg/kg, iv after 30 mins; format: functional, Artery
# Procedure, shortened: (§2)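 Male normotensive Wistar rats (170–350 g) anaesthetised with thiopental 75 mg/kg ip; right carotid artery cannulated with heparinised saline-filled polyethylene tubing for pressure recording. After a 5 min stabilisation, compound given into the caudal vein at 1 mL/kg. Systolic pressure is recorded at 0, 5, 10, 20, 30 and 60 min, and the data are reported as mean ± SEM of five to six animals, with one-way ANOVA.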
# [3] = test system: Rattus norvegicus; assay: Hypotensive activity in normotensive Wistar rat assessed as reduction of systolic blood pressure at 0.31 mg/kg, iv after 20 mins; format: functional, Artery; procedure, shortened: as §2
# [4] = test system: Rattus norvegicus; assay: Hypotensive activity in normotensive Wistar rat assessed as reduction of systolic blood pressure at 0.31 mg/kg, iv after 10 mins; format: functional, Artery; procedure, shortened: as §2
# [5] = test system: Rattus norvegicus; assay: Hypotensive activity in normotensive Wistar rat assessed as reduction of systolic blood pressure at 0.31 mg/kg, iv after 5 mins; format: functional, Artery; procedure, shortened: as §2
# [6] = test system: Rattus norvegicus; assay: Hypotensive activity in normotensive Wistar rat assessed as reduction of diastolic blood pressure at 0.625 mg/kg, iv after 10 mins; format: functional, Artery; procedure, shortened: as §1
# [7] = test system: Rattus norvegicus; assay: Hypotensive activity in normotensive Wistar rat assessed as reduction of diastolic blood pressure at 0.625 mg/kg, iv after 5 mins; format: functional, Artery; procedure, shortened: as §1
# [8] = test system: Rattus norvegicus; assay: Hypotensive activity in normotensive Wistar rat assessed as reduction of systolic blood pressure at 0.625 mg/kg, iv after 60 mins; format: functional, Artery; procedure, shortened: as §2
# [9] = test system: Rattus norvegicus; assay: Hypotensive activity in normotensive Wistar rat assessed as reduction of systolic blood pressure at 0.625 mg/kg, iv after 20 mins; format: functional, Artery; procedure, shortened: as §2
# [10] = test system: Rattus norvegicus; assay: Hypotensive activity in normotensive Wistar rat assessed as reduction of systolic blood pressure at 0.625 mg/kg, iv after 5 mins; format: functional, Artery; procedure, shortened: as §2
# [11] = test system: Rattus norvegicus; assay: Hypotensive activity in normotensive Wistar rat assessed as reduction of systolic blood pressure at 0.625 mg/kg, iv after 10 mins; format: functional, Artery; procedure, shortened: as §2
# [12] = test system: Rattus norvegicus; assay: Hypotensive activity in normotensive Wistar rat assessed as reduction of diastolic blood pressure at 0.16 mg/kg, iv after 30 mins; format: functional, Artery; procedure, shortened: as §1
# [13] = test system: Rattus norvegicus; assay: Hypotensive activity in normotensive Wistar rat assessed as reduction of diastolic blood pressure at 0.16 mg/kg, iv after 10 mins; format: functional, Artery; procedure, shortened: as §1
# [14] = test system: Rattus norvegicus; assay: Hypotensive activity in normotensive Wistar rat assessed as reduction of diastolic blood pressure at 0.16 mg/kg, iv after 5 mins; format: functional, Artery; procedure, shortened: as §1
# [15] = test system: Rattus norvegicus; assay: Hypotensive activity in normotensive Wistar rat assessed as reduction of systolic blood pressure at 0.16 mg/kg, iv after 20 mins; format: functional, Artery; procedure, shortened: as §2
# [16] = test system: Rattus norvegicus; assay: Hypotensive activity in normotensive Wistar rat assessed as reduction of systolic blood pressure at 0.16 mg/kg, iv after 5 mins; format: functional, Artery; procedure, shortened: as §2
# [17] = test system: Rattus norvegicus; assay: Hypotensive activity in normotensive Wistar rat assessed as reduction of diastolic blood pressure at 0.31 mg/kg, iv after 10 mins; format: functional, Artery; procedure, shortened: as §1
# [18] = test system: Rattus norvegicus; assay: Hypotensive activity in normotensive Wistar rat assessed as reduction of diastolic blood pressure at 0.31 mg/kg, iv after 20 mins; format: functional, Artery; procedure, shortened: as §1
# [19] = test system: Rattus norvegicus; assay: Hypotensive activity in normotensive Wistar rat assessed as reduction of diastolic blood pressure at 1.25 mg/kg, iv after 60 mins; format: functional, Artery; procedure, shortened: as §1
# [20] = test system: Rattus norvegicus; assay: Hypotensive activity in normotensive Wistar rat assessed as reduction of diastolic blood pressure at 1.25 mg/kg, iv after 20 mins; format: functional, Artery; procedure, shortened: as §1
# [21] = test system: Rattus norvegicus; assay: Hypotensive activity in normotensive Wistar rat assessed as reduction of diastolic blood pressure at 1.25 mg/kg, iv after 10 mins; format: functional, Artery; procedure, shortened: as §1
# [22] = test system: Rattus norvegicus; assay: Hypotensive activity in normotensive Wistar rat assessed as reduction of systolic blood pressure at 1.25 mg/kg, iv after 60 mins; format: functional, Artery; procedure, shortened: as §2
# [23] = test system: Rattus norvegicus; assay: Hypotensive activity in normotensive Wistar rat assessed as reduction of diastolic blood pressure at 1.25 mg/kg, iv after 5 mins; format: functional, Artery; procedure, shortened: as §1
# [24] = test system: Rattus norvegicus; assay: Hypotensive activity in normotensive Wistar rat assessed as reduction of systolic blood pressure at 1.25 mg/kg, iv after 30 mins; format: functional, Artery; procedure, shortened: as §2
# [25] = test system: Rattus norvegicus; assay: Hypotensive activity in normotensive Wistar rat assessed as reduction of systolic blood pressure at 1.25 mg/kg, iv after 20 mins; format: functional, Artery; procedure, shortened: as §2
# [26] = test system: Rattus norvegicus; assay: Hypotensive activity in normotensive Wistar rat assessed as reduction of systolic blood pressure at 1.25 mg/kg, iv after 10 mins; format: functional, Artery; procedure, shortened: as §2
# [27] = test system: Rattus norvegicus; assay: Cardiotoxicity in Wistar rat assessed as hear beats per min at 10 mg/kg, iv after 15 mins by ECG analysis; format: toxicity, organism-based; design: dose 10 mg/kg, route intravenous; conditions: in vivo, 0.25 h
# Procedure, shortened: (§3)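 Male normotensive Wistar rats, 170–350 g, six per group. Compound given iv at a constant volume of 1 mL/kg. ECG was recorded just before dosing and at 1, 5 and 15 min after. PQ, QRS and QT intervals and heart rate were read from the trace. Groups were compared by one-way ANOVA.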
# [28] = test system: Rattus norvegicus; assay: Cardiotoxicity in Wistar rat assessed as QT interval at 10 mg/kg, iv after 15 mins by ECG analysis; format: toxicity, organism-based; design: dose 10 mg/kg, route intravenous; conditions: in vivo, 0.25 h; procedure, shortened: as §3
# [29] = test system: Rattus norvegicus; assay: Cardiotoxicity in Wistar rat assessed as hear beats per min at 10 mg/kg, iv after 10 mins by ECG analysis; format: toxicity, organism-based; design: dose 10 mg/kg, route intravenous; conditions: in vivo
# [30] = test system: Rattus norvegicus; assay: Cardiotoxicity in Wistar rat assessed as QT interval at 10 mg/kg, iv after 10 mins by ECG analysis; format: toxicity, organism-based; design: dose 10 mg/kg, route intravenous; conditions: in vivo
# [31] = test system: Rattus norvegicus; assay: Cardiotoxicity in Wistar rat assessed as QRS interval at 10 mg/kg, iv after 10 mins by ECG analysis; format: toxicity, organism-based; design: dose 10 mg/kg, route intravenous; conditions: in vivo
# [32] = test system: Rattus norvegicus; assay: Cardiotoxicity in Wistar rat assessed as hear beats per min at 10 mg/kg, iv after 5 mins by ECG analysis; format: toxicity, organism-based; design: dose 10 mg/kg, route intravenous; conditions: in vivo; procedure, shortened: as §3
# [33] = test system: Rattus norvegicus; assay: Cardiotoxicity in Wistar rat assessed as QT interval at 10 mg/kg, iv after 5 mins by ECG analysis; format: toxicity, organism-based; design: dose 10 mg/kg, route intravenous; conditions: in vivo; procedure, shortened: as §3
# [34] = test system: Rattus norvegicus; assay: Cardiotoxicity in Wistar rat assessed as PQ interval at 10 mg/kg, iv after 5 mins by ECG analysis; format: toxicity, organism-based; design: dose 10 mg/kg, route intravenous; conditions: in vivo; procedure, shortened: as §3
# [35] = test system: Rattus norvegicus; assay: Cardiotoxicity in Wistar rat assessed as hear beats per min at 5 mg/kg, iv after 15 mins by ECG analysis; format: toxicity, organism-based; design: dose 5 mg/kg, route intravenous; conditions: in vivo, 0.25 h; procedure, shortened: as §3
# [36] = test system: Rattus norvegicus; assay: Cardiotoxicity in Wistar rat assessed as PQ interval at 5 mg/kg, iv after 15 mins by ECG analysis; format: toxicity, organism-based; design: dose 5 mg/kg, route intravenous; conditions: in vivo, 0.25 h; procedure, shortened: as §3
# [37] = test system: Rattus norvegicus; assay: Cardiotoxicity in Wistar rat assessed as QT interval at 5 mg/kg, iv after 10 mins by ECG analysis; format: toxicity, organism-based; design: dose 5 mg/kg, route intravenous; conditions: in vivo
# [38] = test system: Rattus norvegicus; assay: Cardiotoxicity in Wistar rat assessed as PQ interval at 5 mg/kg, iv after 10 mins by ECG analysis; format: toxicity, organism-based; design: dose 5 mg/kg, route intravenous; conditions: in vivo
# [39] = test system: Rattus norvegicus; assay: Cardiotoxicity in Wistar rat assessed as hear beats per min at 5 mg/kg, iv after 5 mins by ECG analysis; format: toxicity, organism-based; design: dose 5 mg/kg, route intravenous; conditions: in vivo; procedure, shortened: as §3
# [40] = test system: Rattus norvegicus; assay: Cardiotoxicity in Wistar rat assessed as QT interval at 5 mg/kg, iv after 5 mins by ECG analysis; format: toxicity, organism-based; design: dose 5 mg/kg, route intravenous; conditions: in vivo; procedure, shortened: as §3
compound,measurement,setting,value
COc1ccccc1N1CCN(CCCOc2cccc3c(=O)c4ccccc4oc23)CC1.Cl,Activity,[1],107.2 mmHg
same,Activity,[2],119.5 mmHg
same,Activity,[3],121 mmHg
same,Activity,[4],122.8 mmHg
same,Activity,[5],122 mmHg
same,Activity,[6],106.5 mmHg
same,Activity,[7],101 mmHg
same,Activity,[8],129.5 mmHg
same,Activity,[9],129.5 mmHg
same,Activity,[10],122 mmHg
same,Activity,[11],125.5 mmHg
same,Activity,[12],100 mmHg
same,Activity,[13],99.2 mmHg
same,Activity,[14],97 mmHg
same,Activity,[15],113.4 mmHg
same,Activity,[16],109.6 mmHg
same,Activity,[17],107.7 mmHg
same,Activity,[18],105.7 mmHg
COc1ccccc1N1CCN(CC(COc2cccc3c(=O)c4ccccc4oc23)OC(C)=O)CC1.Cl (racemic),Activity,[6],96.4 mmHg
same,Activity,[7],95.6 mmHg
same,Activity,[8],123.2 mmHg
same,Activity,[9],122.2 mmHg
same,Activity,[10],124.8 mmHg
same,Activity,[11],123.8 mmHg
same,Activity,[19],89.6 mmHg
same,Activity,[20],92.2 mmHg
same,Activity,[21],93.6 mmHg
same,Activity,[22],116.6 mmHg
same,Activity,[23],92.8 mmHg
same,Activity,[24],117.6 mmHg
same,Activity,[25],117 mmHg
same,Activity,[26],118.4 mmHg
COc1ccccc1N1CCN(CC(O)COc2cccc3c(=O)c4ccccc4oc23)CC1.Cl (racemic),Activity,[1],102.8 mmHg
same,Activity,[2],118.6 mmHg
same,Activity,[3],120.6 mmHg
same,Activity,[4],121.8 mmHg
same,Activity,[5],122.8 mmHg
same,Activity,[12],101.8 mmHg
same,Activity,[13],110.2 mmHg
same,Activity,[14],109.2 mmHg
same,Activity,[15],118.5 mmHg
same,Activity,[16],124 mmHg
same,Activity,[17],103 mmHg
same,Activity,[18],102 mmHg
Cl.Cl.Cl.O=c1c2ccc(Cl)cc2oc2c(OCC(O)CN3CCN(CCOc4ccccc4)CC3)cccc12 (racemic),Activity,[27],283.41 bpm
same,Activity,[28],53.2 ms
same,Activity,[29],242.43 bpm
same,Activity,[30],50.48 ms
same,Activity,[31],20.32 ms
same,Activity,[32],303.69 bpm
same,Activity,[33],54.4 ms
same,Activity,[34],33.12 ms
same,Activity,[19],103.6 mmHg
same,Activity,[20],97.4 mmHg
same,Activity,[21],101.2 mmHg
same,Activity,[22],114.8 mmHg
same,Activity,[23],102.6 mmHg
same,Activity,[24],113.2 mmHg
same,Activity,[25],110.8 mmHg
same,Activity,[26],115.2 mmHg
Cl.Cl.Cl.O=c1c2ccc(Cl)cc2oc2c(OCC(O)CN3CCN(C/C=C/c4ccccc4)CC3)cccc12 (racemic),Activity,[35],329.3 bpm
same,Activity,[36],45.2 ms
same,Activity,[37],74.7 ms
same,Activity,[38],46 ms
same,Activity,[39],317.3 bpm
same,Activity,[40],73.6 ms
Cl.Cl.Cl.O=c1c2ccc(Cl)cc2oc2c(OCC(O)CN3CCN(Cc4ccccc4)CC3)cccc12 (racemic),Activity,[27],268.8 bpm
same,Activity,[28],78.8 ms
same,Activity,[29],285 bpm
same,Activity,[30],72.8 ms
same,Activity,[31],19.6 ms
same,Activity,[32],295.3 bpm
same,Activity,[33],74 ms
same,Activity,[34],41.9 ms
Cl.Cl.O=c1c2ccccc2oc2c(OCC(O)CN3CCN(C/C=C/c4ccccc4)CC3)cccc12 (racemic),Activity,[35],309 bpm
same,Activity,[36],41.7 ms
same,Activity,[37],77 ms
same,Activity,[38],41.7 ms
same,Activity,[39],328 bpm
same,Activity,[40],76.4 ms
